Data on 6 compounds can be found in ChEMBL document CHEMBL5053511, “Discovery of a Novel BCL-XL PROTAC Degrader with Enhanced BCL-2 Inhibition” (J Med Chem, 2021).

Active and inactive are the calls of the source. The rule behind the calls is not given here.

One assay concerns RS4-11. Nature of the assay: Cytotoxicity against human RS4-11 cells assessed as reduction in cell viability measured after 48 hrs by MTS assay. The class given is functional, cell-based. The note with it: RS4-11, 48 h. On the technique in general: Formazan colour is commonly taken as a measure of viable cells.
The next assay concerns MOLT-4. Nature of the assay: Cytotoxicity against human MOLT-4 cells assessed as reduction in cell viability measured after 48 hrs by MTS assay. Type of assay: functional, cell-based. The note with it: MOLT-4, 48 h.
The target in assay [1] is T1, von Hippel-Lindau disease tumor suppressor/Bcl-2-like protein 1 (Homo sapiens, UniProt Q07817+P40337). As to the kind of experiment: Protac activity at VHL/BCL-XL in human MOLT-4 assessed as decrease in BCL-XL protein level at up to […] measured after 16 hrs by Western blot analysis. An outline of the steps: (§1)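 MOLT-4 or RS4;11 cells were treated at a range of concentrations for 16 h. BCL-XL was immunoblotted with β-actin loading control, and band densitometry was normalised to β-actin. Mean ± SD of three independent experiments in triplicate.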
For orientation: In western blotting, separated proteins are transferred to a membrane and probed.

In assay [2] the target is T1, von Hippel-Lindau disease tumor suppressor/Bcl-2-like protein 1. As to the kind of experiment: Protac activity at VHL/BCL-XL in human RS4-11 assessed as decrease in BCL-XL protein level at up to […] measured after 16 hrs by Western blot analysis. An outline of the steps:
as §1

For assay [3] the target is unchanged. As to the kind of experiment: Binding affinity to Halo-tagged VHL/HiBiT-tagged BCL-XL (unknown origin) expressed in HEK293T cells assessed as ternary complex formation at up to 100000 nM measured after 6 hrs by NanoBRET assay. Type of assay: cell-based. The gist of the method: (§2)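 NanoBRET in live HEK 293T cells. Cells were transfected with HaloTag-VHL (1 µg), HiBit-BCL-XL or HiBit-BCL-2 (10 ng) and LgBit (10 ng). After 24 h they were seeded at 2×10^4 per well in Opti-MEM with 4% FBS, with or without HaloTag 618 ligand, and held overnight. Serial compound doses were given for 6 h at 37 °C, then Nano-Glo substrate was added and mBRET ratios read. Mean ± s.e.m. of two experiments in triplicate.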
For orientation: HiBiT is a short tag that completes a luciferase, so light tracks the accessible tagged protein.

Assay [4] has as its target T2, von Hippel-Lindau disease tumor suppressor/Apoptosis regulator Bcl-2 (Homo sapiens) (UniProt P10415+P40337). As to the kind of experiment: Binding affinity to Halo-tagged VHL/HiBiT-tagged BCL-2 (unknown origin) expressed in HEK293T cells assessed as ternary complex formation at up to 100000 nM measured after 6 hrs by NanoBRET assay. The class given is cell-based. An outline of the steps:
as §2

Assay [5] deals with T1, von Hippel-Lindau disease tumor suppressor/Bcl-2-like protein 1. As to the kind of experiment: Binding affinity to VHL/ BCL-XL in human RS4-11 cells assessed as ternary complex formation at up to 300 nM measured after 12 hrs by immunoprecipitation assay. Type of assay: cell-based.
The target is the same in assay [6]. Nature of the assay: Binding affinity to VHL/ BCL-XL in human RS4-11 cells assessed as ternary complex formation at up to 300 nM measured after 12 hrs in presence of VHL-032 by immunoprecipitation assay. The class given is cell-based.
Assay [7] addresses T2, von Hippel-Lindau disease tumor suppressor/Apoptosis regulator Bcl-2 (Homo sapiens). As to the kind of experiment: Binding affinity to VHL/BCL-2 in human RS4-11 cells assessed as ternary complex formation at up to 300 nM measured after 12 hrs in presence of VHL-032 by immunoprecipitation assay. The class given is cell-based.

T1 sequence (P40337 whole entry, looked up): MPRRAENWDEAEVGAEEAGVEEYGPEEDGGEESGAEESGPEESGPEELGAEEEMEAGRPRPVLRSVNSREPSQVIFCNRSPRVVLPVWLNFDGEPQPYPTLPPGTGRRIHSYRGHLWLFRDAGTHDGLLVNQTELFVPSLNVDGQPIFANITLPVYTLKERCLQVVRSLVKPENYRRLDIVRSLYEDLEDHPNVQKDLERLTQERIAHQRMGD
T1 sequence (Q07817 whole entry, looked up): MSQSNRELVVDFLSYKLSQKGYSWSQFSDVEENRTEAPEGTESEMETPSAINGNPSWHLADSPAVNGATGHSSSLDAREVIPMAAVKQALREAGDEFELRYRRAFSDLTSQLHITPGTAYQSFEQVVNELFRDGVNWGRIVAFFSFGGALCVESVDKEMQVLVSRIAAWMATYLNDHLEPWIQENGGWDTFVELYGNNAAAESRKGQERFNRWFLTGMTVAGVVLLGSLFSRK
T2 sequence (P10415 whole entry, looked up): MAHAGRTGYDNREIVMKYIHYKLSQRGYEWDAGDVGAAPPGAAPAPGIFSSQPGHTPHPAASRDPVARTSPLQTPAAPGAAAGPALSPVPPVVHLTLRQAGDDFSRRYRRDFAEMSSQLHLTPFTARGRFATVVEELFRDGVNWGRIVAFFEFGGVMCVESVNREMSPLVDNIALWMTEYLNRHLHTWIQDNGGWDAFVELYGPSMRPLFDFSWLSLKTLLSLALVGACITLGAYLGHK
T2 sequence (P40337 whole entry, looked up): as the sequence (P40337 whole entry, looked up) above

For orientation: IC50 means the concentration that gives 50% inhibition. Turning to `Cc1ncsc1-c1ccc([C@H](C)NC(=O)[C@@H]2C[C@@H](O)CN2C(=O)[C@@H](NC(=O)CCCCCCCCCCC(=O)NCC2(C)CCC(c3ccc(Cl)cc3)=C(CN3CCN(c4ccc(C(=O)NS(=O)(=O)c5ccc(N[C@H](CCN6CCOCC6)CSc6ccccc6)c(S(=O)(=O)C(F)(F)F)c5)cc4)CC3)C2)C(C)(C)C)cc1` (some centres undefined), the IC50 turned out to be 96.3 nM with RS4-11 and 112 nM in the assay with MOLT-4.
As to `Cc1ncsc1-c1ccc([C@H](C)NC(=O)[C@@H]2C[C@H](O)CN2C(=O)[C@@H](NC(=O)CCCCCCCCC(=O)NC[C@]2(C)CCC(c3ccc(Cl)cc3)=C(CN3CCN(c4ccc(C(=O)NS(=O)(=O)c5ccc(N[C@H](CCN6CCOCC6)CSc6ccccc6)c(S(=O)(=O)C(F)(F)F)c5)cc4)CC3)C2)C(C)(C)C)cc1`, the IC50 in the assay with RS4-11 turned out to be 328 nM; in the assay with MOLT-4, 821 nM. Also, the result in assay [1], in [2], in [3], in assay [4], in assay [6] and in assay [7] was inactive. For the same compound, the outcome in assay [5] was Active.
For `Cc1ncsc1-c1ccc([C@H](C)NC(=O)[C@@H]2C[C@@H](O)CN2C(=O)[C@@H](NC(=O)CCCCCCC(=O)NCC2(C)CCC(c3ccc(Cl)cc3)=C(CN3CCN(c4ccc(C(=O)NS(=O)(=O)c5ccc(N[C@H](CCN6CCOCC6)CSc6ccccc6)c(S(=O)(=O)C(F)(F)F)c5)cc4)CC3)C2)C(C)(C)C)cc1` (some centres undefined), the IC50 with RS4-11 came to 108 nM; in the assay with MOLT-4 it was 219 nM.
`Cc1ncsc1-c1ccc([C@H](C)NC(=O)[C@@H]2C[C@@H](O)CN2C(=O)[C@@H](NC(=O)CCCCCCCC(=O)NCC2(C)CCC(c3ccc(Cl)cc3)=C(CN3CCN(c4ccc(C(=O)NS(=O)(=O)c5ccc(N[C@H](CCN6CCOCC6)CSc6ccccc6)c(S(=O)(=O)C(F)(F)F)c5)cc4)CC3)C2)C(C)(C)C)cc1` (some centres undefined): the figures for the IC50 with RS4-11 and in the assay with MOLT-4 were 43.7 nM and 125 nM, respectively.
In the case of `Cc1ncsc1-c1ccc([C@H](C)NC(=O)[C@@H]2C[C@@H](O)CN2C(=O)[C@@H](NC(=O)CCCCCCCCCCCC(=O)NCC2(C)CCC(c3ccc(Cl)cc3)=C(CN3CCN(c4ccc(C(=O)NS(=O)(=O)c5ccc(N[C@H](CCN6CCOCC6)CSc6ccccc6)c(S(=O)(=O)C(F)(F)F)c5)cc4)CC3)C2)C(C)(C)C)cc1` (some centres undefined), the half-inhibitory concentration (IC50) was 410 nM in the assay with RS4-11 and 334 nM in the assay with MOLT-4.
For the compound `Cc1ncsc1-c1ccc([C@H](C)NC(=O)[C@@H]2C[C@@H](O)CN2C(=O)[C@@H](NC(=O)CCCCC(=O)NCC2(C)CCC(c3ccc(Cl)cc3)=C(CN3CCN(c4ccc(C(=O)NS(=O)(=O)c5ccc(N[C@H](CCN6CCOCC6)CSc6ccccc6)c(S(=O)(=O)C(F)(F)F)c5)cc4)CC3)C2)C(C)(C)C)cc1` (some centres undefined), the IC50 with RS4-11 amounted to 304 nM; in the assay on MOLT-4 it was 340 nM.
